Measurements collected from several papers.
Compare with care: the assays were run in different laboratories. pEC50: −log10 of the molar value.
Effect on: cell growth or viability

| Structure (SMILES) | cell line | technique | concentration | time | measurement | result |
| --- | --- | --- | --- | --- | --- | --- |
| Cc1cccc2cc(CNCC3(N4CCCC4)COC3)cnc12 | U-87 MG |  | 30 µM | 48 h | viability | 97.7% |
| Cc1ccc(C(=O)NCc2ccsc2)cc1C#Cc1cn(C2CCCC2)c2ncnc(N)c12 | 32D |  |  |  | GI50 | > 1 µM |
| COC(=O)c1c(C)ncn1CC(c1c[nH]c2ccc(C)cc12)c1c[nH]c2ccc(C)cc12 | DH82 | MTS | 20 µM | 24 h | inhibition | 11.3% |
| CCn1cc(C#Cc2cc(C(=O)NCc3ccsc3)ccc2C)c2c(N)ncnc21 | 32D |  |  |  | GI50 | 0.0233 µM |
| CC(C)Cc1nn(C)c(=O)c2c(SCCCO)n(Cc3cnc(NCCCCCN)c4ccccc34)cc12 | Raji | MTT |  | 96 h | pEC50 | 7.62 |
| Cn1nnc2c(C(N)=O)ncn2c1=O | KATO3 |  |  |  | pEC50 | 3.23 |
| CC(C)Cc1nn(C)c(=O)c2c(SCCCO)n(Cc3ccc(NCCCCCN)nc3)cc12 | Raji | MTT |  | 96 h | pEC50 | 6.28 |
| COc1ccc(/C=C/c2coc3ccc(OC)cc3c2=O)cc1 | HSC-2 | MTT |  | 23 h | CC50 | 2.6 µM |
| COc1ccc(NC(=O)c2c(Nc3ccccc3)sc(C(=O)NN=Cc3cc(OC)c(OC)c(OC)c3)c2NC(C)=O)cc1 | HCT-116 | SRB | 1 µM | 48 h | viability | 78.4% |
| CCOC(=O)c1c(C)ncn1CC(c1cn(C)c2ccc([N+](=O)[O-])cc12)c1cn(C)c2ccc([N+](=O)[O-])cc12 | DH82 | MTS | 200 µM | 72 h | inhibition | 43% |
| COc1ccc(C=NNC(=O)c2sc(Nc3ccccc3)c(C(=O)Nc3ccc(OC)cc3)c2NC(C)=O)cc1 | HCT-116 | SRB | 0.1 µM | 48 h | viability | 72.5% |
| CCc1ncn(CC(c2c[nH]c3ccc(C)cc23)c2c[nH]c3ccc(C)cc23)c1C(=O)OC | DH82 | MTS | 20 µM | 24 h | inhibition | 6.1% |
| COc1ccc2occ(/C=C/c3ccc(O)cc3)c(=O)c2c1 | HSC-2 | MTT |  | 6.7 h | CC50 | 9.5 µM |
| COc1ccc(NC(=O)c2c(Nc3ccccc3)sc(C(=O)NN=Cc3ccccc3)c2NC(C)=O)cc1 | HCT-116 | SRB | 1 nM | 48 h | viability | 101% |
| COc1cc(-c2ccc(-c3ccc(C(=N)N)nc3)s2)cc(OC)c1OC | EKVX | SRB |  |  | GI50 | 5.19 µM |
| COc1ccc(NC(=O)c2c(Nc3ccccc3)sc(C(=O)NN=Cc3ccc(C)cc3)c2NC(C)=O)cc1 | HCT-116 | SRB | 10 nM | 48 h | viability | 90.2% |
| c1ccc(-c2ccc(CNCC3(N4CCCC4)COC3)s2)cc1 | U-87 MG |  | 30 µM | 48 h | viability | 55.6% |
| COCCn1cc(C#Cc2cc(C(=O)NCc3ccsc3)ccc2C)c2c(N)ncnc21 | 32D |  |  |  | GI50 | > 3 µM |
| C=CC(=O)N1CCC[C@@H](n2nc(-c3ccc(Oc4ccccc4)cc3)c3c(N)ncnc32)C1 | DOHH-2 | ATP luminescence |  | 72 h | GI50 | 17 µM |
| COc1ccc(NC(=O)c2c(Nc3ccccc3)sc(C#N)c2NC(=O)CNc2ccccc2Cl)cc1 | HCT-116 | SRB | 10 nM | 48 h | viability | 87.7% |
| Cc1cn(CC(c2cn(C)c3ccccc23)c2cn(C)c3ccccc23)nn1 | DH82 | MTS | 20 µM | 24 h | inhibition | 17.9% |
| COc1ccc(NC(=O)c2c(Nc3ccccc3)sc(C#N)c2NC(=O)CNc2ccc(Br)cc2)cc1 | HCT-116 | SRB | 0.1 µM | 48 h | viability | 80.6% |
| CC(C)Cc1nn(C)c(=O)c2c(SCCCO)n(Cc3ccnc(NCCCCCN)c3)cc12 | Raji | MTT |  | 96 h | pEC50 | 6.16 |
| COc1ccc2occ(/C=C/c3cc(OC)c(OC)c(OC)c3)c(=O)c2c1 | HSC-2 | MTT |  | 7 h | CC50 | 20 µM |
| COc1ccc(NCC(=O)Nc2c(C#N)sc(Nc3ccccc3)c2C(=O)Nc2ccc(OC)cc2)cc1 | HCT-116 | SRB | 1 nM | 48 h | viability | 99.5% |
| COc1ccc(-c2ccc(-c3ccc(C(=N)N)nc3)s2)cc1 | OVCAR-8 | SRB |  |  | GI50 | 2.12 µM |
| COc1ccc(NC(=O)c2c(Nc3ccccc3)sc(C#N)c2NC(=O)CNc2ccccc2[N+](=O)[O-])cc1 | HCT-116 | SRB | 10 µM | 48 h | viability | 72.7% |
| Cc1ccc(C(=O)NCc2ccsc2)cc1C#Cc1cn(CCN(C)C)c2ncnc(N)c12 | 32D |  |  |  | GI50 | > 1 µM |
